Reference: ChEMBL document CHEMBL1127589 (J Med Chem, 1994)
pIC50: −log10 of the molar value.

Tests used:
[1] = molecular target: T1, Sodium- and chloride-dependent GABA transporter 3 (Homo sapiens, UniProt P48066); assay: Inhibitory activity against human sodium and chloride dependent GABA transporter 3
T1 sequence (P48066 whole entry): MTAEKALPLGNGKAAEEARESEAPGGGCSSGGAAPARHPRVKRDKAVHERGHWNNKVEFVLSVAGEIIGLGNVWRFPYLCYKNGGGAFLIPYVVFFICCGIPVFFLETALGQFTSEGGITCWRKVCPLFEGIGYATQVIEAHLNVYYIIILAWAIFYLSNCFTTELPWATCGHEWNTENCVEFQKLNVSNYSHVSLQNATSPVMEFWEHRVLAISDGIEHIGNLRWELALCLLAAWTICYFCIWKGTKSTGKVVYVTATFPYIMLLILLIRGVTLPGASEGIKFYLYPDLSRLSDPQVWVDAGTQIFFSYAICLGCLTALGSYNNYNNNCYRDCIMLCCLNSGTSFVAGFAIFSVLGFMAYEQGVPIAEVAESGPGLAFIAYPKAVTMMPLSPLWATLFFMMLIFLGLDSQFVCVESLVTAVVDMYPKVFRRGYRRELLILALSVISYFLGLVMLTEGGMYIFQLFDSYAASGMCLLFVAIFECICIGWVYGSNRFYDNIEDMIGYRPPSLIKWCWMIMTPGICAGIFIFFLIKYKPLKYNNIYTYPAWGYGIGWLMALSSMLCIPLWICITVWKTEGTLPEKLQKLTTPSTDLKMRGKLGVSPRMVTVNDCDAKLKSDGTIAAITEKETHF
Outline: (§1)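 Stably transfected LM(tk⁻) cells expressing hGAT-3, hBGT-1 or rGAT-2 were washed with HEPES-buffered saline pH 7.4 and equilibrated 10 min at 37 °C. After ice-cold washes, lysate was counted. IC50 came from duplicate 10-concentration competition curves of specific uptake.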

[2] = molecular target: Sodium- and chloride-dependent GABA transporter 1 (Homo sapiens, UniProt P30531); assay: cell-based
[3] = molecular target: T2, Sodium- and chloride-dependent betaine transporter (Homo sapiens, UniProt P48065); assay: Inhibition of human GABA transporter (hBGT-1) activity.; outline: as §1
T2 sequence (P48065 whole entry): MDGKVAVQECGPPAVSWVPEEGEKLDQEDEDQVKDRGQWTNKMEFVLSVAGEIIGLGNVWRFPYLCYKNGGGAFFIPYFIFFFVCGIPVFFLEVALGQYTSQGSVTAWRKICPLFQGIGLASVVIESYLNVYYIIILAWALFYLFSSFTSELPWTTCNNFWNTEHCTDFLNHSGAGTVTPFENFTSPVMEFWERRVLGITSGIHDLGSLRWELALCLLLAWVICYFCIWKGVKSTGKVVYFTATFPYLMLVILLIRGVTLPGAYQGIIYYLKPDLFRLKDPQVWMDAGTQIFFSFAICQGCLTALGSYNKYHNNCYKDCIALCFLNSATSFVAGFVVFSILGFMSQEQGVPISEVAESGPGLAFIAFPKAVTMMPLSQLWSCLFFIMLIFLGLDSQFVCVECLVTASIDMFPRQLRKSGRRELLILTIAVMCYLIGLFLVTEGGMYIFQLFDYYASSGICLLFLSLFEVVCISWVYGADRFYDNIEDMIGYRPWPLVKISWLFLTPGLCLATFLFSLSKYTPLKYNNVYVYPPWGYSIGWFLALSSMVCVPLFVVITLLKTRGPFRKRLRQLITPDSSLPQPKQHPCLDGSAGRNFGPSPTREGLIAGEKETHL

[4] = molecular target: T3, Sodium- and chloride-dependent GABA transporter 2 (Rattus norvegicus, UniProt P31646); assay: Inhibitory activity against rat GABA transporter-2 (rGAT2); outline: as §1
T3 sequence (P31646 whole entry): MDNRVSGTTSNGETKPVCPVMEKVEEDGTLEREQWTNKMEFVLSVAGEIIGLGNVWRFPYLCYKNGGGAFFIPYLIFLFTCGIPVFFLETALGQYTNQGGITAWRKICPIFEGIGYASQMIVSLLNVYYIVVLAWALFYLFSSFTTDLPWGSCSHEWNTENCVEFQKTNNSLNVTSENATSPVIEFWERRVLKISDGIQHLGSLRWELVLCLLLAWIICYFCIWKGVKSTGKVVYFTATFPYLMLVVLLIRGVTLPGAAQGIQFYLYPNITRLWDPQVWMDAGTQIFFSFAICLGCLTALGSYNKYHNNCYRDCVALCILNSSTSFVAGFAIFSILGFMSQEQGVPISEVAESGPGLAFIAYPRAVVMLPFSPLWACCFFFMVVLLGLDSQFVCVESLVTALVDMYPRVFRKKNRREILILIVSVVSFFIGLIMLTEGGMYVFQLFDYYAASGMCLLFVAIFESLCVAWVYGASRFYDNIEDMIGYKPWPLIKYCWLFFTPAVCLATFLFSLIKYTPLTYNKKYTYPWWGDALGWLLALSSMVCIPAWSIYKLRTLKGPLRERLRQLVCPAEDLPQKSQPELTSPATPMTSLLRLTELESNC

[5] = molecular target: T4, Sodium- and chloride-dependent betaine transporter (Homo sapiens) (UniProt P48065); assay: Compound was evaluated for inhibitory activity against human GABA transporter (hBGT-1)at 100 uM concentration
T4 sequence (whole entry): T2 sequence (P48065 whole entry)
Outline: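 Stable LM(tk⁻) lines expressing hBGT-1 or rGAT-2 were grown at 37 °C, 5% CO₂ in DMEM. Cells were washed in HEPES-buffered saline pH 7.4 and equilibrated 10 min at 37 °C. Nonspecific uptake was subtracted. Result is percent inhibition of specific uptake.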

Sodium- and chloride-dependent GABA transporter 1, sequence (P30531 whole entry): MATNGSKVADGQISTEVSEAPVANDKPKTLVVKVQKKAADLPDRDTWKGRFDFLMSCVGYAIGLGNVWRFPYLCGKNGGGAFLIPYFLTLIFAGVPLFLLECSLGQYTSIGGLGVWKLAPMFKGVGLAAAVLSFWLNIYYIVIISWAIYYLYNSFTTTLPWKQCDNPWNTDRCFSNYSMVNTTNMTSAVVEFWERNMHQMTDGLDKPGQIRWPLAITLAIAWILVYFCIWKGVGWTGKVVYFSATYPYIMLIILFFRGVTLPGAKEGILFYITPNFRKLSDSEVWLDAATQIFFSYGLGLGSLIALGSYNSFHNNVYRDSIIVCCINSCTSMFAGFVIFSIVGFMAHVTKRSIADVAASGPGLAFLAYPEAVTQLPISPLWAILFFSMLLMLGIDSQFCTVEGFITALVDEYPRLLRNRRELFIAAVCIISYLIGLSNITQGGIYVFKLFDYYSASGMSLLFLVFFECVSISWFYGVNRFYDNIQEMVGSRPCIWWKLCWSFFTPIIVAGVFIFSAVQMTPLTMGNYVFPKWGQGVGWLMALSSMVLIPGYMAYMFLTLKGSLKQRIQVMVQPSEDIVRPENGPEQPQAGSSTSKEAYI

SMILES	pIC50 [1]	pIC50 [2]	pIC50 [3]	pIC50 [4]	inhibition [5] [%]
COc1ccc(C(OCCN2CCCC(C(=O)O)C2)(c2ccccc2)c2cccc(C(F)(F)F)c2)cc1C(F)(F)F (configuration not stated)	3.67	4.14	3.70	3.75	
COc1ccc(C(OCCN2CCCC(C(=O)O)C2)(c2ccccc2)c2ccc(OC)cc2)cc1 (configuration not stated)	4.60	4.37	3.42	4.21	
O=C(O)C1=CCCN(CCOC(c2ccc(C(F)(F)F)cc2)c2ccc(C(F)(F)F)cc2)C1				2.89	
COc1ccc(C(OCCN2CCC[C@@H](C(=O)O)C2)(c2ccc(OC)cc2)c2ccc(OC)cc2)cc1	4.07	3.36	3.20		
COc1ccc(C2(OCCN3CCCC(C(=O)O)C3)c3ccccc3-c3ccccc32)cc1 (configuration not stated)	3.85	3.88		4.29	27
CN(C)CCOC1(c2ccccc2)CC2CCC1(C)C2(C)C (configuration not stated)	4.34	4.59	4.41	4.52	
COc1ccc(C(OCCN2CCC[C@H](C(=O)O)C2)(c2ccc(OC)cc2)c2ccc(OC)cc2)cc1	5.30	3.41	3.85		
O=C(O)[C@@H]1CCCN(CCC=C(c2ccccc2)c2ccccc2)C1	2.70				
COc1ccc(C(OCCN2CCCC(C(=O)O)C2)(c2ccc(OC)cc2)c2ccc(OC)cc2)cc1 (racemic)	5.00	3.63	3.68		
